Reference: ChEMBL document CHEMBL3232933, “Pyrazole-5-carboxamides, novel inhibitors of receptor for advanced glycation end products (RAGE)” (Eur J Med Chem, 2014)
Calls of active or inactive are those of the source. No cut-off for these calls is given here.

How the values were obtained:
[1] = Kinetic solubility of the compound in PBS at pH 7.4 by nephelometric analysis; format: physicochemical; settings: read-out: Kinetic_solubility
Summary of the method: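 Kinetic solubility was measured on the HCl salt, added from a DMSO stock, in triplicate experiments.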

[2] = target: T1, Advanced glycosylation end product-specific receptor (Homo sapiens, UniProt Q15109); experiment: Inhibition of biotinylated human RAGE assessed as bound amyloid beta level at 20 uM after 60 mins by ELISA relative to control
T1 sequence (Q15109 whole entry): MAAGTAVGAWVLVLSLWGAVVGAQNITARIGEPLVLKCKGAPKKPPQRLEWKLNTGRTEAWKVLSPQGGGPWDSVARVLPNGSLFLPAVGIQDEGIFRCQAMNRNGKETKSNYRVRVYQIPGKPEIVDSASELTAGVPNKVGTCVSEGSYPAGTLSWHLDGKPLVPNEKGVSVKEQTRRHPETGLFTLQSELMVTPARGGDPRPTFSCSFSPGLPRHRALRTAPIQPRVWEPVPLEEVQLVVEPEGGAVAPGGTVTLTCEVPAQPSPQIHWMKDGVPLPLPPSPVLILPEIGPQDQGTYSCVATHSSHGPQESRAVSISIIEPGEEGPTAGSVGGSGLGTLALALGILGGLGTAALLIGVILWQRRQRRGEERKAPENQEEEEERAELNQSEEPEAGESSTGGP
Summary of the method: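 Biotinylated human RAGE (1 µg), Aβ1-42 oligomers (aged in PBS for 24 h at 4 °C) and compound at a single fixed level were co-incubated in TBS-T with 2.5% BSA on streptavidin plates for 60 min at ambient temperature. Bound Aβ was detected with HRP-4G8, TMB and A450. % inhibition is given as mean ± SD of duplicate experiments.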

[3] = target: T1, Advanced glycosylation end product-specific receptor; experiment: Inhibition of biotinylated human RAGE assessed as bound amyloid beta level after 60 mins by ELISA
[4] = AUC in Sprague-Dawley rat at 2 mg/kg, iv; format: ADME, organism-based; set-up: dose 2 mg/kg, route intravenous; settings: plasma
Mus musculus [5] = experiment: Antialzheimer activity in ICR mouse injected with human amyloid beta (1 to 42) assessed as increase in human amyloid beta (1 to 42) level in plasma at 25 mg/kg, ip administered 20 mins prior to human amyloid beta (1 to 42) injection measured after 30 mins relative to control; format: functional; settings: route intraperitoneal
Summary of the method: (§1)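 Male ICR mice, 3 months old (25 g, n = 4), got one i.p. dose of 25 mg/kg or vehicle. After 20 min, human Aβ1-42 in PBS was injected into the tail vein and circulated for 30 min. Human Aβ was then measured in brain extracts and plasma. Values are means ± SD.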

Mus musculus [6] = experiment: Antialzheimer activity in ICR mouse injected with human amyloid beta (1 to 42) assessed as reduction of human amyloid beta (1 to 42) level in brain at 25 mg/kg, ip administered 20 mins prior to human amyloid beta (1 to 42) injection measured after 30 mins relative to control; format: functional; set-up: scale not given: the % may be the effect or the level left; settings: route intraperitoneal; summary of the method: as §1

| inhibition [2] | Compound | further results |
| --- | --- | --- |
| 19.9% | CCCCOc1cc(OCCCN(CC)CC)ccc1NC(=O)c1cc(-c2ccc(Oc3ccc(F)c(F)c3)cc2)nn1C | – |
| 36.5% | CCCCOc1cc(OCCCN(CC)CC)ccc1NC(=O)c1cc(-c2ccc(Oc3ccc(OC)c(Cl)c3)cc2)nn1C | IC50 [3]: 5.3 µM |
| inactive | CCCCOc1cc(OCCCN(CC)CC)ccc1NC(=O)c1cc(-c2ccc(Oc3ccc(Cl)cc3)cc2)n[nH]1 | – |
| 32.1% | CCCCOc1cc(OCCCN(CC)CC)ccc1NC(=O)c1cc(-c2ccc(Oc3ccc(Cl)cc3)cc2)no1 | – |
| 74.2% | CCCCOc1cc(OCCCN(CC)CC)ccc1NC(=O)c1cc(-c2ccc(Oc3ccc(OC)cc3)cc2)nn1C | IC50 [3]: 7.8 µM |
| 41.4% | CCCCn1nc(-c2ccc(Oc3ccc(Cl)cc3)cc2)cc1C(=O)Nc1ccc(OCCCN(CC)CC)cc1 | – |
| 27% | CCN(CC)CCOc1ccc(NC(=O)c2cc(-c3ccc(Oc4ccc(Cl)cc4)cc3)nn2C)cc1 | – |
| 37% | CCCCOc1cc(OCCCN(CC)CC)ccc1NC(=O)c1cc(-c2ccc(Oc3cccc(F)c3)cc2)nn1C | – |
| inactive | CCCCOc1cc(OCCCN(CC)CC)ccc1NC(=O)c1cc(-c2ccc(Oc3ccc(Cl)cc3)cc2)nn1CCCC | – |
| 29.5% | CCCCOc1cc(OCCCN(CC)CC)ccc1NC(=O)c1cc(-c2ccc(Oc3ccccc3F)cc2)nn1C | – |
| 44.6% | CCCCOc1cc(OCCCN(CC)CC)ccc1NC(=O)c1cc(-c2ccc(Oc3ccc(Cl)cc3)cc2)nn1CCC | – |
| 83.1% | CCCCOc1cc(OCCCN(CC)CC)ccc1NC(=O)c1cc(-c2ccc(Oc3ccc(C(F)(F)F)cc3)cc2)nn1C | IC50 [3]: 1.9 µM |
| 77% | CCCCOc1cc(OCCCN(CC)CC)ccc1NC(=O)c1cc(-c2ccc(Oc3ccccc3)cc2)nn1C | IC50 [3]: 5.4 µM |

The next lines start with the compound.

| Compound | inhibition [2] | further results |
| --- | --- | --- |
| CCCCOc1cc(OCCCN(CC)CC)ccc1NC(=O)c1cc(-c2ccc(Oc3ccc(F)cc3)cc2)nn1C.Cl | – | solubility kinetic [1]: 80.3 µM |
| CCCCOc1cc(OCCCN(CC)CC)ccc1NC(=O)c1cc(-c2ccc(Oc3ccc(Cl)cc3)cc2)n(CCC)n1 | 45.7% | – |
| CCCCOc1cc(OCCCN(CC)CC)ccc1NC(=O)c1cc(-c2ccc(Oc3ccc(Cl)cc3)cc2)nn1CC | 44.7% | – |
| CCCCOc1cc(OCCCN(CC)CC)ccc1NC(=O)c1cc(-c2ccc(OC3CCCCC3)cc2)nn1C | 76% | IC50 [3]: 2.5 µM |
| CCN(CC)CCCOc1ccc(NC(=O)c2cc(-c3ccc(Oc4ccc(Cl)cc4)cc3)nn2C)cc1 | 33.8% | – |
| CCN(CC)CCOc1cccc(Nc2nc(-c3ccc(Cl)cc3)cc(-c3ccc(Cl)cc3)n2)c1.Cl | – | solubility kinetic [1]: 16.5 µM |
| CCCCOc1cc(OCCCN(CC)CC)ccc1NC(=O)c1cc(-c2ccc(Oc3ccc(C(C)(C)C)cc3)cc2)nn1C | inactive | – |
| CCN(CC)CCOc1ccc(NC(=O)c2cc(-c3ccc(OC)cc3)nn2C)cc1 | 20.5% | – |
| CCCCOc1cc(OCCCN(CC)CC)ccc1NC(=O)c1cc(-c2ccc(OC)cc2)n[nH]1 | inactive | – |
| CCCCOc1cc(OCCCN(CC)CC)ccc1NC(=O)c1cc(-c2ccc(Oc3ccc(OC)c(F)c3)cc2)nn1C | 34.1% | – |
| CCCCOc1cc(OCCCN(CC)CC)ccc1NC(=O)c1cc(-c2ccc(Oc3ccc(Cl)cc3)cc2)n(CCCC)n1 | 36% | – |
| CCN(CC)CCCOc1ccc(NC(=O)c2cc(-c3ccc(OC)cc3)nn2C)cc1 | 20.5% | – |
| CCCCOc1cc(OCCCN(CC)CC)ccc1NC(=O)c1cc(-c2ccc(Oc3ccc(F)cc3)cc2)nn1C [listing 1 of 2 here] | 79.3% | – |
| CCCCOc1cc(OCCCN(CC)CC)ccc1NC(=O)c1cc(-c2ccc(Oc3ccc(Cl)cc3)cc2)nn1C | 49.7% | – |
| CCN(CC)CCOc1cccc(Nc2nc(-c3ccc(Cl)cc3)cc(-c3ccc(Cl)cc3)n2)c1 | – | AUC [4]: 10600 ng·h/mL |
| CCCCOc1cc(OCCCN(CC)CC)ccc1NC(=O)c1cc(-c2ccc(OC)cc2)nn1C | 32.4% | – |
| CCCCOc1cc(OCCCN(CC)CC)ccc1NC(=O)c1cc(-c2ccc(Oc3ccc(F)cc3)cc2)nn1C [listing 2 of 2 here] | – | Activity (Mus musculus [5]): 4.01%; Activity (Mus musculus [6]): 37.86%; AUC [4]: 8560 ng·h/mL |
| CCCCOc1cc(OCCCN(CC)CC)ccc1NC(=O)c1cc(-c2ccc(Oc3ccccn3)cc2)nn1C | 52.6% | IC50 [3]: 18.9 µM |
